Experimental data as given in ChEMBL document CHEMBL4304791, “DABMA: A Derivative of ABMA with Improved Broad-Spectrum Inhibitory Activity of Toxins and Viruses” (ACS Med Chem Lett, 2019).
Calls of active or inactive are those of the source. The rule behind the calls is not given here.

Legend:
A549 [1] = test: Induction of morphological changes in human A549 cells assessed as change in mitochondria at 30 uM incubated for 24 hrs by MitoTracker Red based inverted microscopic method; format: functional, cell-based
Vero [2] = test: Inhibition of TcsL-induced cytotoxicity against African green monkey Vero cells assessed as reversal of toxin-induced cell rounding at 30 uM in presence of TcsL after 16 hrs by inverted microscopic analysis; format: functional, cell-based; conditions: Chlorocebus sabaeus
Summary of the method: (§1)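 Vero cells were given compound (30 μM) or DMSO, then increasing doses of TcdB for 4 h or TcsL for 16 h. Cell rounding was imaged by inverted microscope. Rounded cells were counted and normalised to total Hoechst-counterstained cells (>100 cells per treatment).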

[3] = Cytotoxicity against human HeLa cells assessed as reduction in cell viability incubated for 20 hrs by Alamar blue assay; format: cell-based
Zaire ebolavirus = test: Antiviral activity against Zaire EBOV-Mayinga expressing GFP infected in human HeLa cells preincubated for 1 hr followed by viral infection after 24 hrs by DAPI-staining based fluorescence assay; format: functional, organism-based; conditions: Zaire, 1976, HeLa
Vero [4] = test: Inhibition of TcdB-induced cytotoxicity against African green monkey Vero cells assessed as reversal of toxin-induced cell rounding after 4 hrs by inverted microscopic analysis; format: functional, cell-based; conditions: Chlorocebus sabaeus; summary of the method: as §1
[5] = Selectivity index, ratio of CC50 for cytotoxicity against mouse L929 cells to EC50 for cytoprotective activity in Pseudomonas aeruginosa exotoxin-induced cytotoxicity in mouse L929 cells; format: toxicity, cell-based; conditions: read-out: Ratio CC50/EC50
[6] = Cytotoxicity against human A549 cells assessed as reduction in cell viability incubated for 24 hrs by Alamar blue assay; format: cell-based
Summary of the method: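 A549 cytotoxicity by Alamar Blue viability assay; duplicate wells, mean ± SD, one representative experiment (n = 3).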

[7] = Selectivity index, ratio of CC50 for cytotoxicity against human HeLa cells to ratio of EC50 for Antiviral activity against Zaire EBOV-mayinga strain expressing GFP infected in human HeLa cells; format: toxicity, cell-based; conditions: read-out: Ratio CC50/EC50
A549 [8] = test: Selectivity index, ratio of CC50 for cytotoxicity against human A549 cells to EC50 for cytoprotective activity in diphtheria-induced cytotoxicity in human A549 cells
Lyssavirus rabies = test: Antiviral activity against RABV infected in BSR cells preincubated for 4 hrs followed by viral infection and further incubated with compounds for 24 hrs by immunostaining-based assay; format: functional, organism-based
Summary of the method: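 BSR cells were pretreated 4 h with compound, then infected with RABV (MOI = 14) for 1 h. Cells were washed and kept with compound for 24 h, then fixed and immunostained for the RABV ribonucleocapsid (RNP). Nuclei and RNP images from 15 fields per well (>10,000 cells) were used to calculate percent inhibition.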

A549 [9] = test: Increase in cholesterol accumulation in human A549 cells at 30 uM incubated for 18 hrs by choelesterol-avid filipin-3 staining based confocal microscopic analysis; format: functional, cell-based
Summary of the method: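 A549 cells were treated 18 h with compound or DMSO, fixed, and stained with Filipin III for cholesterol. Confocal imaging; fluorescence quantified in >30 cells (mean ± SEM), unpaired t test versus DMSO.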

COc1ccc(Br)cc1CNC12CC3CC(C)(CC(C)(C3)C1)C2
Activity (A549 [1]): inactive
inhibition (Vero [2]): Active
CC50 at 20 h [3]: 117 µM
EC50 (Zaire ebolavirus): 0.908 µM
EC50 (Vero [4]): 38.6 µM
selectivity ratio [5]: 4.35
CC50 at 24 h [6]: 120 µM
selectivity ratio [7]: 120
Ratio CC50/EC50 (A549 [8]): 4.7
inhibition (Lyssavirus rabies): Active
Activity (A549 [9]): Active
